Experimental data from different studies.
Compare with care: the assays were run in different laboratories.
Target: TGF-beta receptor type-1 (TGFBR1, Homo sapiens, UniProt P36897)

O=C(CSc1nc2nccnc2c(=O)n1CCc1ccccc1)Nc1nccs1
inhibition (enzyme activity; inhibitor; 10 µM): 1%

CO[C@H]1CC[C@H](CNc2ccc(S(=O)(=O)NC(=O)c3ccc(N4CCN(CC5=C(c6ccc(Cl)cc6)CC(C)(C)CC5)CC4)cc3Oc3cnc4[nH]ccc4c3)cc2[N+](=O)[O-])CC1
remaining binding (cell-free assay; competition with immobilised ligand; 1 µM): 84%

Nc1ncnc2occ(-c3ccc(NC(=O)Nc4cc(C(F)(F)F)ccc4F)cc3)c12
remaining signal (cell-free assay; 20 µM): 52%

Cc1ccc(C(=O)Nc2ccc(CN3CCN(C)CC3)c(C(F)(F)F)c2)cc1C#Cc1cnc2cccnn12
remaining signal (cell-free assay; 23.5 nM): 98%

CC(C)(C)c1nc2c(s1)c1nc(N)ncc1c1ccc(NS(=O)(=O)c3c(F)cccc3F)c(F)c12
remaining activity (enzyme activity; inhibitor; radiometric; 1 µM): 102%

Cc1cc(-n2nc(Cc3cc(F)cc(C(F)(F)F)c3)nc2C)ccc1C(N)=O
remaining binding (cell-free assay; competition with immobilised ligand; 1 µM): 94%

Cc1cc(NC(=O)c2cccc3cc(-c4cccc5[nH]nc(N)c45)ccc23)ccc1F
activity vs control (enzyme activity; inhibitor; 0.1 µM): 120%

Fc1ccc(-c2ncn(-c3ccc4ccccc4c3)c2-c2ccncc2)cc1
inhibition (cell-free assay; TR-FRET; 1 µM): 14%

COc1cc(/C=C/C(=O)CC(=O)/C=C/c2ccc(O)c(OC)c2)ccc1O
activity vs control (enzyme activity; inhibitor; 1 µM): 82%

C=CC(=O)Nc1cc(Nc2nccc(Nc3cc(Cl)c(F)cc3C(C)(C)O)n2)c(OC)cc1N1CC[C@@H](N(C)C)C1
inhibition (enzyme activity; inhibitor; 1 µM): 42%

COc1cc(-c2cc(-c3ccc(N4CCNCC4)cc3)cnc2C)cc(OC)c1OC
inhibition (enzyme activity; inhibitor; 1 µM): 32%

CCOc1cc(-c2nncn2C)ccc1Nc1ncc2cc(C)nc(NCC(C)(C)C)c2n1
inhibition (cell-free assay; TR-FRET; 1 µM): ≤ 15%

Cc1ccc(NC(=O)c2ccc(CN3CCN(C)CC3)cc2)cc1Nc1nc(-c2cccnc2)cs1
remaining signal (cell-free assay; 0.5 µM): 98.5%

CO[C@@H](C)c1c(Nc2ccc([C@@H](N(C)C(=O)C3CCS(=O)(=O)CC3)C(F)(F)F)cc2)cnc2cc(Cl)nn12
remaining binding (cell-free assay; competition with immobilised ligand; 1 µM): 95%

Fc1ccc(-c2ncn(-c3ccc(-c4ccccc4)cc3)c2-c2ccncc2)cc1
inhibition (cell-free assay; TR-FRET; 1 µM): 15%

CCCOc1ccc([C@@H]2[C@@H](C(=O)O)[C@H](c3ccc4c(c3)OCO4)CN2CC(=O)Nc2c(CC)cccc2CC)cc1
remaining binding (cell-free assay; competition with immobilised ligand; 1 µM): 64%

O=C(Nc1cnn(-c2csc(C(=O)NC3COC3)c2)c1)Nc1c(F)cccc1Cl
remaining activity (enzyme activity; inhibitor; 5 µM): 97.4%

Cc1cccc(-c2[nH]c(C(C)(C)C)nc2-c2ccc3c(c2)OCO3)n1
remaining signal (cell-free assay; 0.5 µM): 35.8%

Fc1ccc(-c2c(-c3ccncc3)ncn2-c2ccccc2)cc1
inhibition (cell-free assay; TR-FRET; 1 µM): 21%

CN(C)c1ncnc(-c2ccc3nc(Nc4cc(CN5CCN(C(=O)CC(F)(F)F)CC5)ccn4)[nH]c3c2)c1Cl
remaining binding (cell-free assay; competition with immobilised ligand; 1 µM): 100%

Fc1ccc(-c2ncn(C3=CCCCC3)c2-c2ccncc2)cc1
inhibition (cell-free assay; TR-FRET; 1 µM): 19%

O=C1NC(=O)c2cc(Nc3ccc(F)cc3)c(Nc3ccc(F)cc3)cc21
remaining signal (cell-free assay; 0.5 µM): 98.1%

CC(=O)C1=C(C)N(c2cccc(C(F)(F)F)c2)C(=O)N[C@@H]1c1ccc(C#N)nc1
remaining binding (cell-free assay; competition with immobilised ligand; 1 µM): 99.2%

CCN(CC)c1ccc(C2=NNC(=O)CC2C)cc1[N+](=O)[O-] (stereo not shown)
remaining activity (enzyme activity; inhibitor; 10 µM): 89%

C#Cc1cccc(Nc2ncnc3cc(OCCOC)c(OCCOC)cc23)c1
remaining signal (cell-free assay; 0.5 µM): 99.1%

COc1ccc2c(c1)O[C@@H](c1ccc(OC)c(OC)c1)C[C@H]2NC(=O)C1(c2ccc3c(c2)OC(F)(F)O3)CC1
remaining binding (cell-free assay; competition with immobilised ligand; 1 µM): 100%

N#CCCc1ccc2c(c1)-c1[nH]c3ccc([N+](=O)[O-])cc3c1CC(=O)N2
remaining signal (cell-free assay; 0.5 µM): 103%

CN(C)C(=O)Cn1cc(-c2nc(C3(c4ccc(-c5cnc(N)nc5)cc4)CC3)no2)cn1
remaining binding (cell-free assay; competition with immobilised ligand; 1 µM): 97%
